The list is not random: actives were taken first. Their share in the collection is about 29%.
CYP2C9 inhib: blocks human cytochrome P450 2C9 | P11712 | inhibition, % at 5 µM | AID 777 | hit rate 20% among 96,000 | CYP2C9 Supersomes, luciferin-H conversion, luminescence;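 active = blocking of liver enzyme CYP2C9 beyond about 50% at 5 µM, limit read from the data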
Target sequence (P11712 whole entry, looked up): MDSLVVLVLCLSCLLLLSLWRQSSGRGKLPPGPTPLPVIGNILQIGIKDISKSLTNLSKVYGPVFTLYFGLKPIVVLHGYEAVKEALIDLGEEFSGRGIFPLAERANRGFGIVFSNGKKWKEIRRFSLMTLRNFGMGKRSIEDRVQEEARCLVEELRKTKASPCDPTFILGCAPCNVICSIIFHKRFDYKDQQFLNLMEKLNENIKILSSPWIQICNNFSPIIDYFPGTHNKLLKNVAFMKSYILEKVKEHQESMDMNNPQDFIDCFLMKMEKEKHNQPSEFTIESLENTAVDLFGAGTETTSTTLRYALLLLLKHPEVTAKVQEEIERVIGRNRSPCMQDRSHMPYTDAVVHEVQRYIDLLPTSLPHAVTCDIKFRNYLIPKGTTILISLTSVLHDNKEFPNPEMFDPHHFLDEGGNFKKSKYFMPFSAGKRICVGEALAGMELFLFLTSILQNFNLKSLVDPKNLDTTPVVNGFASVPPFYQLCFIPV
tolC growth inh: blocks growth of E. coli BW25113 tolC mutant | AID 573 | hit rate 2.2% among 65,000 | OD615 | growth inhibition, % at 10 µM (by protocol);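 active = growth inhibition at or above a cutoff equal to the mean over every tested compound plus 3 SD, cut at about 60% in these data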;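 also: growth measured after 20 h incubation at 37 °C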
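System: E. coli ΔtolC::kan strain BW25113; Buffer or medium: LB broth supplemented with 50 µg/mL kanamycin; Compound: 10 µM final, single dose; Incubation: bacterial growth with compound for 20 h at 37 °C; Signal: A615 absorbance measurement; Evaluation: growth inhibition in percent.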
CYP2C9 act: activators of human CYP2C9; recombinant CYP2C9, luciferin-H conversion, luminescence; active compounds read high; factor 1 = untreated enzyme, 0 = blocked; activation factor at 5 µM; P11712; AID 1024; hit rate 1.4% among 96,000;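 active = activation factor of 2 or more for CYP2C9 at a 5 µM dose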;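 also: 0 = sulfaphenazole-blocked wells and 1 = vehicle-only wells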
CYP2C19 inhib: human CYP2C19 inhibition; inhibition, % at 5 µM; AID 778; hit rate 21% among 96,000; CYP2C19 Supersomes, luciferin-H EGE luminescence, 30 min; P33261;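 active = CYP2C19 inhibition above a set limit at 5 µM in the primary screen, cut at about 50% in these data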;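 also: plate controls were negative control wells for no effect and 2.5 mM tranylcypromine positive control for full effect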
Ecoli WT expand: E. coli BW25113 growth inhibition, expanded screen | OD600 absorbance | growth inhibition, % at 100 µM | hit rate 0.15% among 98,000 | AID 710;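 active = growth inhibition above about 50% at one test dose, limit read from the data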;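 also: growth measured after 20 h incubation at 37 °C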
CYP2C19 activ: increases human CYP2C19 enzyme activity. recombinant CYP2C19, luciferin-H EGE luminescence; active compounds read high; 0 = fully inhibited enzyme, 1 = untreated enzyme. AID 1025. P33261. 96,000 tested, under 10 active. activation factor at 5 µM;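 active = activation factor of at least 2 at 5 µM in the primary screen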;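 also: 0 = wells with 2.5 mM tranylcypromine and 1 = vehicle-only wells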
Starred values were filed as active, the others as inactive; . = no result given.

SMILES | CYP2C9 inhib | tolC growth inh | CYP2C9 act | CYP2C19 inhib | Ecoli WT expand | CYP2C19 activ
CCOC(=O)CN1C(=O)C2Cc3ccccc3CN2C1=S (stereo not given) | 23 | . | 0.8 | 70* | 3 | 0.3
CCC(CC)C(=O)N=C1SC2CS(=O)(=O)CC2N1CCc1ccc(OC)cc1 (stereo not given) | 77* | . | 0.2 | 80* | 7 | 0.2
O=C(NCCOCCOCCNC(=O)c1cccnc1)c1cccnc1 | 0 | -27 | 1 | 11 | -6 | 0.9
COCCCNC(=O)CCCn1c(=O)[nH]c2ccccc2c1=O | 0 | -9 | 1 | -8 | 8 | 1.1
O=C(Nc1ccc2c(c1)OCCO2)C1CCCN1S(=O)(=O)c1cccc2cccnc12 (stereo not given) | 97* | 6 | 0 | 15 | 5 | 0.8
CCn1cc(Cl)c(C(=O)Nc2nc3ccccc3n2CCN2CCCCC2)n1 | 4 | 11 | 1 | 0 | -6 | 1
CCOc1ccc(C2OC34CCCCC3C(C#N)(C#N)C2(C#N)C(=N)O4)cc1OC (stereo not given) | -11 | . | 1.1 | 8 | -4 | 0.9
Cc1cc(C)nc(SCC(=O)N/N=C\c2sccc2C)n1 | 20 | . | 0.8 | 55* | -1 | 0.4
O=C(CCS(=O)(=O)c1ccc(Br)s1)N1CCc2ccccc21 | -48 | 20 | 1.5 | 24 | 6 | 0.8
C=CCn1c(CCNC(=O)c2ccccc2F)nnc1SCC(=O)Nc1nc(C)cs1 | 50* | 8 | 0.5 | 31 | 5 | 0.7
COc1ccccc1CC(=O)NCc1ccc2c(c1)OCO2 | 4 | 6 | 1 | 90* | 5 | 0.1
COc1ccc(OC)c(C(=O)CSc2nc3cccnc3n2C)c1 | 77* | 12 | 0.2 | 98* | -6 | 0
Cc1cccc(NC2(C(F)(F)F)N=C3SCCN3C2=O)n1 (stereo not given) | 10 | -13 | 0.9 | -10 | 0 | 1.1
CCCCNC(=O)CCc1nc2cccnc2n1Cc1ccc(OC)cc1 | 22 | . | 0.8 | 41 | 0 | 0.6
O=C(COc1nncc2ccccc12)NCCC1=CCCCC1 | -4 | -6 | 1 | 36 | -5 | 0.6
CCOC(=O)Cn1c(=O)c2c(nc(Br)n2Cc2ccccc2)n(C)c1=O | 19 | 7 | 0.8 | 20 | . | 0.8
COc1ccccc1NC(=O)c1ccc(COc2ccccc2OC)o1 | -185 | 0 | 2.8* | 58* | 6 | 0.4
CCN(CC)C(=O)c1csc(Nc2ccc(C)cc2)n1 | 61* | -18 | 0.4 | 81* | 0 | 0.2
CC(C)CC(c1nnnn1C1CCCC1)N1CCN(C(=O)c2ccco2)CC1 (stereo not given) | 45 | 6 | 0.6 | 44 | 5 | 0.6
O=C1c2cccc3c(Nc4ccccc4Cl)c([N+](=O)[O-])cc(c23)C(=O)N1CCO | 23 | . | 0.8 | 14 | 0 | 0.9
Cc1nn2c(N3CCN(c4ccccn4)CC3)cc(C(C)C)nc2c1-c1ccccc1 | 62* | -28 | 0.4 | 14 | -11 | 0.9
Cc1cc(C(=O)NCCCN2CCOCC2)n(-c2ccccc2)n1 | 14 | -8 | 0.9 | 2 | -3 | 1
CCCCN(CCCC)S(=O)(=O)c1ccc(C(=O)Nc2nnc(COC)o2)cc1 | 19 | 97* | 0.8 | 3 | 5 | 1
Cc1cc(NCCCn2ccnc2)n2ncc(-c3ccc(Cl)cc3)c2n1 | 87* | . | 0.1 | 74* | 29 | 0.3
CCC(=O)Nc1ccc(NC(=O)CSc2nc3cc4c(cc3cc2C)CCC4)cc1 | 24 | . | 0.8 | -3 | -11 | 1
SMILES | CYP2C9 inhib | tolC growth inh | CYP2C9 act | CYP2C19 inhib | Ecoli WT expand | CYP2C19 activ
CCOc1ccc(NS(=O)(=O)c2cc(Cl)ccc2OC)cc1 | 91* | 8 | 0.1 | 43 | 5 | 0.6
CCOC(=O)c1sc2nc(N3CCOCC3)c3c(c2c1N)CCCC3 | 9 | -7 | 0.9 | 2 | -4 | 1
Nc1nnc(SCc2cc3c(cc2Cl)OCO3)s1 | 49 | 15 | 0.5 | 70* | 11 | 0.3
c1ccc(Cc2nc3ccccc3n2Cc2ccccc2)cc1 | 92* | . | 0.1 | 36 | 7 | 0.6
CCc1ccc2[nH]c(=O)c(C(c3nnnn3CCOC)N3CCN(c4ccc(F)cc4)CC3)cc2c1 (stereo not given) | 69* | 78* | 0.3 | 96* | 0 | 0
Cc1ccc(-n2nnnc2SCC(=O)Nc2c(C)n(C)n(-c3ccccc3)c2=O)cc1 | -81 | -9 | 1.8 | -1 | -9 | 1
Cc1ccc(C)n1-n1c(C)nc2sc(-c3ccccc3)cc2c1=O | 12 | 14 | 0.9 | 12 | -8 | 0.9
Cc1cc(-n2nc(C)cc2C)nc(NS(=O)(=O)c2ccccc2Cl)n1 | 52* | . | 0.5 | 0 | -1 | 1
CCOC(=O)c1c(C)oc2c1c(C=NCc1ccccn1)c(O)c1ccccc12 | 86* | 15 | 0.1 | 64* | -10 | 0.4
CSCC[C@H](NC(=O)OC(C)(C)C)c1nnc(SCC(=O)N(C)C)o1 | -8 | -12 | 1.1 | 3 | -3 | 1
CCOC(=O)N1CCN(S(=O)(=O)c2cc(-c3nn4c(C)nnc4c4ccccc34)ccc2C)CC1 | 80* | . | 0.2 | 56* | -1 | 0.4
O=C(Cn1nc(C(F)(F)F)c2c1CCC2)N1CCN(c2ccccc2)CC1 | -126 | 21 | 2.3* | 89* | 5 | 0.1
CCCS(=O)(=O)N1CCN(C(=O)COc2ccc(OC)cc2)CC1 | 16 | . | 0.8 | 12 | -6 | 0.9
N#CC1=C(N)Oc2ccccc2C12C(=O)Nc1n[nH]c(-c3ccccc3)c12 (stereo not given) | 54* | 3 | 0.5 | -23 | 9 | 1.2
CCNC(=S)NNC(=O)c1cc(-c2ccc(OCC)cc2)nc2ccccc12 | 79* | . | 0.2 | 43 | 5 | 0.6
Cc1cc(C(=O)CSCc2nnc3n(CCC(C)C)c(=O)c4ccccc4n23)c(C)n1C | . | 0 | . | . | . | .
Cc1cccc(N2CCN(C(=O)c3cn(C)c(=O)c4c3c3ccccc3n4C)CC2)c1C | 70* | 83* | 0.3 | 8 | -1 | 0.9
CC(C)C(=O)Nc1nnc(CSCc2ccccc2F)s1 | 42 | . | 0.6 | 70* | 1 | 0.3
Cc1cc(C)nc(N2CCC(C(=O)NC3CCCCCC3)CC2)n1 | . | -2 | . | . | . | .
O=C(C1CCCN(S(=O)(=O)c2cccc3nsnc23)C1)N1CC=C(c2ccccc2)CC1 (stereo not given) | 69* | 45 | 0.3 | 64* | -2 | 0.4
COC(=O)/C=C/C(=O)Nc1cccnc1 | -1 | . | 1 | -7 | -5 | 1.1
CCN(CC)S(=O)(=O)c1ccc(NC(=O)COc2c(OC)cccc2OC)cc1 | 36 | 1 | 0.6 | 22 | -5 | 0.8
CCn1cc(C(=O)NCCCOC)c(=O)c2cc(S(=O)(=O)N(C)C3CCCCC3)ccc21 | 76* | 7 | 0.2 | 26 | -6 | 0.7
O=C(Nc1cccc(-c2cn3ccccc3n2)c1)c1cccc(Cl)c1 | 84* | . | 0.2 | 29 | -19 | 0.7
O=C(CNS(=O)(=O)c1ccccc1)NCc1ccccn1 | 4 | -12 | 1 | -3 | 3 | 1
O=S(=O)(NCC1CCCO1)c1ccc(Cl)c(C(F)(F)F)c1 (stereo not given) | -290 | 8 | 3.9* | 66* | 6 | 0.3
